{"source": "ChEMBL document CHEMBL1124683", "about": "“Synthesis and in vitro activity of 1 beta-methyl C-2 quaternary heterocyclic alkylthio carbapenems” (J Med Chem, 1989)", "key": {"Sus scrofa": {"organism": "Sus scrofa", "test": "Compound was evaluated for the rate of hydrolysis by renal dipeptidase relative to hog renal dipeptidase", "format": "ADME", "details": "pig; in the assay text read “relative to imipenem” for “relative to hog renal dipeptidase”", "outline": "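Purified hog renal dipeptidase. Substrate was 0.10 mM carbapenem in 50 mM MOPS, pH 7.1, freshly prepared. λmax and ε came from the UV difference spectrum before and after β-lactam cleavage by hydroxylamine at 25 °C. Spontaneous absorbance change was followed at 25 °C, then enzyme was added to give ≥10^-4 AU/s. The corrected rate was converted to nmol min^-1 (mL enzyme)^-1 and expressed relative to imipenem.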"}, "Escherichia coli": {"test_system": "Escherichia coli", "test": "Compound was tested in vitro for antibacterial activity against Escherichia coli A-15119", "format": "functional", "outline": "(§1)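 MIC by serial 2-fold dilution in Mueller-Hinton agar, or in broth. Agar surface or broth was inoculated with an appropriately diluted 18–24-h broth culture. Incubation was 37 °C for 17 h. The MIC was the lowest concentration that inhibited visible growth.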"}, "Enterobacter cloacae": {"test_system": "Enterobacter cloacae", "test": "Compound was tested in vitro for antibacterial activity against Enterobacter cloacae A-9695", "format": "functional", "outline": "as §1"}, "Pseudomonas aeruginosa": {"test_system": "Pseudomonas aeruginosa", "test": "Compound was tested in vitro for antibacterial activity against Pseudomonas aeruginosa", "format": "functional", "outline": "as §1"}, "Proteus vulgaris": {"test_system": "Proteus vulgaris", "test": "Compound was tested in vitro for antibacterial activity against Proteus vulgaris A-21559", "format": "functional", "outline": "as §1"}, "Serratia marcescens": {"test_system": "Serratia marcescens", "test": "Compound was tested in vitro for antibacterial activity against Serratia marcescens A-20019", "format": "functional", "outline": "as §1"}, "Staphylococcus aureus [1]": {"test_system": "Staphylococcus aureus", "test": "(§2) Compound was tested in vitro for antibacterial activity against Staphylococcus aureus, pen-res A-9606", "format": "functional", "outline": "as §1"}, "Staphylococcus aureus [2]": {"test_system": "Staphylococcus aureus", "test": "as §2", "format": "functional, staphylococcus aure", "outline": "as §1"}}}
{"compound": "CC(O)[C@H]1C(=O)N2C(C(=O)[O-])=C(SCc3cc[n+](C)cc3)[C@H](C)C12", "note": "(some centres not stated)", "values": [{"measurement": "Relative rate", "setting": "Sus scrofa", "value": 0.02}, {"measurement": "MIC", "setting": "Escherichia coli", "value": 0.016, "unit": "µg/mL"}, {"measurement": "MIC", "setting": "Enterobacter cloacae", "value": 0.06, "unit": "µg/mL"}, {"measurement": "MIC", "setting": "Pseudomonas aeruginosa", "value": 0.5, "unit": "µg/mL"}, {"measurement": "MIC", "setting": "Proteus vulgaris", "value": 0.03, "unit": "µg/mL"}, {"measurement": "MIC", "setting": "Serratia marcescens", "value": 0.03, "unit": "µg/mL"}, {"measurement": "MIC", "setting": "Staphylococcus aureus [1]", "value": 0.016, "unit": "µg/mL"}]}
{"compound": "Cc1c(CSC2=C(C(=O)[O-])N3C(=O)[C@H](C(C)O)C3C2)ccc[n+]1C", "note": "(some centres not stated)", "values": [{"measurement": "Relative rate", "setting": "Sus scrofa", "value": 0.4}, {"measurement": "MIC", "setting": "Escherichia coli", "value": 0.008, "unit": "µg/mL"}, {"measurement": "MIC", "setting": "Enterobacter cloacae", "value": 0.016, "unit": "µg/mL"}, {"measurement": "MIC", "setting": "Pseudomonas aeruginosa", "value": 0.5, "unit": "µg/mL"}, {"measurement": "MIC", "setting": "Proteus vulgaris", "value": 0.03, "unit": "µg/mL"}, {"measurement": "MIC", "setting": "Serratia marcescens", "value": 0.03, "unit": "µg/mL"}, {"measurement": "MIC", "setting": "Staphylococcus aureus [1]", "value": 0.016, "unit": "µg/mL"}]}
{"compound": "CC(O)[C@H]1C(=O)N2C(C(=O)O)=C(SCc3nccn3C)[C@H](C)C12", "note": "(some centres not stated)", "values": [{"measurement": "Relative rate", "setting": "Sus scrofa", "value": 0.94}, {"measurement": "MIC", "setting": "Escherichia coli", "value": 0.008, "unit": "µg/mL"}, {"measurement": "MIC", "setting": "Enterobacter cloacae", "value": 0.016, "unit": "µg/mL"}, {"measurement": "MIC", "setting": "Pseudomonas aeruginosa", "value": 16, "unit": "µg/mL"}, {"measurement": "MIC", "setting": "Proteus vulgaris", "value": 0.016, "unit": "µg/mL"}, {"measurement": "MIC", "setting": "Serratia marcescens", "value": 0.016, "unit": "µg/mL"}, {"measurement": "MIC", "setting": "Staphylococcus aureus [1]", "value": 0.016, "unit": "µg/mL"}]}
{"compound": "CC(O)[C@H]1C(=O)N2C(C(=O)[O-])=C(SCc3n(C)cc[n+]3C)[C@H](C)C12", "note": "(some centres not stated)", "values": [{"measurement": "Relative rate", "setting": "Sus scrofa", "value": 0.003}, {"measurement": "MIC", "setting": "Escherichia coli", "value": 0.004, "unit": "µg/mL"}, {"measurement": "MIC", "setting": "Enterobacter cloacae", "value": 0.06, "unit": "µg/mL"}, {"measurement": "MIC", "setting": "Pseudomonas aeruginosa", "value": 1, "unit": "µg/mL"}, {"measurement": "MIC", "setting": "Proteus vulgaris", "value": 0.016, "unit": "µg/mL"}, {"measurement": "MIC", "setting": "Serratia marcescens", "value": 0.03, "unit": "µg/mL"}, {"measurement": "MIC", "setting": "Staphylococcus aureus [1]", "value": 0.008, "unit": "µg/mL"}]}
{"compound": "C[C@@H](O)[C@H]1C(=O)N2C(C(=O)O)=C(SCCN=CN)C[C@H]12", "note": "[IMIPENEM ANHYDROUS]", "values": [{"measurement": "Relative rate", "setting": "Sus scrofa", "value": 1}, {"measurement": "MIC", "setting": "Escherichia coli", "value": 0.016, "unit": "µg/mL"}, {"measurement": "MIC", "setting": "Enterobacter cloacae", "value": 0.06, "unit": "µg/mL"}, {"measurement": "MIC", "setting": "Pseudomonas aeruginosa", "value": 0.25, "unit": "µg/mL"}, {"measurement": "MIC", "setting": "Proteus vulgaris", "value": 0.03, "unit": "µg/mL"}, {"measurement": "MIC", "setting": "Serratia marcescens", "value": 0.03, "unit": "µg/mL"}, {"measurement": "MIC", "setting": "Staphylococcus aureus [1]", "value": 0.008, "unit": "µg/mL"}]}
{"compound": "Cc1c(CSC2=C(C(=O)[O-])N3C(=O)[C@H](C(C)O)C3[C@H]2C)ccc[n+]1C", "note": "(some centres not stated)", "values": [{"measurement": "Relative rate", "setting": "Sus scrofa", "value": 0.01}, {"measurement": "MIC", "setting": "Escherichia coli", "value": 0.004, "unit": "µg/mL"}, {"measurement": "MIC", "setting": "Enterobacter cloacae", "value": 0.016, "unit": "µg/mL"}, {"measurement": "MIC", "setting": "Pseudomonas aeruginosa", "value": 2, "unit": "µg/mL"}, {"measurement": "MIC", "setting": "Proteus vulgaris", "value": 0.03, "unit": "µg/mL"}, {"measurement": "MIC", "setting": "Serratia marcescens", "value": 0.16, "unit": "µg/mL"}, {"measurement": "MIC", "setting": "Staphylococcus aureus [1]", "value": 0.016, "unit": "µg/mL"}]}
{"compound": "CC(O)[C@H]1C(=O)N2C(C(=O)[O-])=C(SCc3n(C)cc[n+]3C)CC12", "note": "(some centres not stated)", "values": [{"measurement": "Relative rate", "setting": "Sus scrofa", "value": 0.2}, {"measurement": "MIC", "setting": "Escherichia coli", "value": 0.008, "unit": "µg/mL"}, {"measurement": "MIC", "setting": "Enterobacter cloacae", "value": 0.03, "unit": "µg/mL"}, {"measurement": "MIC", "setting": "Pseudomonas aeruginosa", "value": 2, "unit": "µg/mL"}, {"measurement": "MIC", "setting": "Proteus vulgaris", "value": 0.008, "unit": "µg/mL"}, {"measurement": "MIC", "setting": "Staphylococcus aureus [2]", "value": 0.004, "unit": "µg/mL"}, {"measurement": "MIC", "setting": "Serratia marcescens", "value": 0.016, "unit": "µg/mL"}]}
{"compound": "CC(O)[C@H]1C(=O)N2C(C(=O)[O-])=C(SCc3cc[n+](C)cc3)CC12", "note": "(some centres not stated)", "values": [{"measurement": "Relative rate", "setting": "Sus scrofa", "value": 0.84}, {"measurement": "MIC", "setting": "Escherichia coli", "value": 0.03, "unit": "µg/mL"}, {"measurement": "MIC", "setting": "Pseudomonas aeruginosa", "value": 0.5, "unit": "µg/mL"}, {"measurement": "MIC", "setting": "Proteus vulgaris", "value": 0.03, "unit": "µg/mL"}, {"measurement": "MIC", "setting": "Serratia marcescens", "value": 0.13, "unit": "µg/mL"}, {"measurement": "MIC", "setting": "Staphylococcus aureus [1]", "value": 0.016, "unit": "µg/mL"}]}
{"compound": "CC(O)[C@H]1C(=O)N2C(C(=O)O)=C(SCc3ccncc3)CC12", "note": "(some centres not stated)", "values": [{"measurement": "Relative rate", "setting": "Sus scrofa", "value": 3.84}, {"measurement": "MIC", "setting": "Escherichia coli", "value": 0.03, "unit": "µg/mL"}, {"measurement": "MIC", "setting": "Enterobacter cloacae", "value": 0.5, "unit": "µg/mL"}, {"measurement": "MIC", "setting": "Pseudomonas aeruginosa", "value": 32, "unit": "µg/mL"}, {"measurement": "MIC", "setting": "Proteus vulgaris", "value": 0.03, "unit": "µg/mL"}, {"measurement": "MIC", "setting": "Serratia marcescens", "value": 0.13, "unit": "µg/mL"}, {"measurement": "MIC", "setting": "Staphylococcus aureus [1]", "value": 0.03, "unit": "µg/mL"}]}
